Data from ChEMBL document CHEMBL3994605, “Synthesis and biological evaluation of curcumin inspired indole analogues as tubulin polymerization inhibitors” (Eur J Med Chem, 2017).
Structures can show the parent of a compound that is named as a salt.

Key:
DU-145 [1] = experiment: Antiproliferative activity against human DU145 cells after 48 hrs by MTT assay; type: functional, cell-based; settings: DU-145, 48 h
Method in brief: (§1)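 MTT read-out. Cells were seeded at 5 × 10^3 per well in DMEM or RPMI with 10% FBS and grown 24 h at 37 °C in CO2. Compound dilutions in medium, with vehicle control, were then added for 48 h. MTT (0.5 mg/mL in medium) was given for 4 h, formazan was dissolved in DMSO, and A570 was read. IC50 was taken from concentration–response curves as mean ± SD of three experiments run in triplicate.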

HGC-27 = experiment: Antiproliferative activity against human HGC27 cells after 48 hrs by MTT assay; type: functional, cell-based; settings: HGC-27, 48 h; method in brief: as §1
BT-549 [2] = experiment: Antiproliferative activity against human BT549 cells after 48 hrs by MTT assay; type: functional, cell-based; settings: BT-549, 48 h; method in brief: as §1
PC-3 [3] = experiment: Antiproliferative activity against human PC3 cells after 48 hrs by MTT assay; type: functional, cell-based; settings: PC-3, 48 h; method in brief: as §1
HeLa = experiment: Antiproliferative activity against human HeLa cells after 48 hrs by MTT assay; type: functional, cell-based; method in brief: as §1
A549 = experiment: Antiproliferative activity against human A549 cells after 48 hrs by MTT assay; type: functional, cell-based; settings: A549, 48 h; method in brief: as §1
MDA-MB-231 [4] = experiment: Antiproliferative activity against human MDA-MB-231 cells after 48 hrs by MTT assay; type: functional, cell-based; settings: MDA-MB-231, 48 h; method in brief: as §1
4T1 = experiment: Antiproliferative activity against mouse 4T1 cells after 48 hrs by MTT assay; type: functional, cell-based; settings: 4T1, 48 h; method in brief: as §1
DU-145 [5] = experiment: Potency index, ratio of curcumin IC50 to compound IC50 for human DU145 cells; type: functional
MDA-MB-231 [6] = experiment: Potency index, ratio of curcumin IC50 to compound IC50 for human MDA-MB-231 cells; type: functional
BT-549 [7] = experiment: Potency index, ratio of curcumin IC50 to compound IC50 for human BT549 cells; type: functional
Sus scrofa = species on record: Sus scrofa; experiment: Inhibition of porcine brain tubulin polymerization assessed as reduction in incorporation of fluorescent reporter at 10 uM by fluorescence based assay relative to control
Method in brief: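 Cell-free mix contained porcine brain tubulin (2 mg/mL) in 80 mM PIPES pH 6.9 with 2.0 mM MgCl2, 0.5 mM EGTA, 1.0 mM GTP and glycerol, with or without compound. Polymerization was tracked as a time-dependent fluorescence rise from reporter incorporation (ex 360, em 440 nm), with nocodazole as positive control. Inhibition was scored versus the untreated control. For IC50, the concentration giving 50% inhibition of assembly was used.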

PC-3 [8] = experiment: Potency index, ratio of curcumin IC50 to compound IC50 for human PC3 cells; type: functional

| Compound | IC50 (DU-145 [1]) [µM] | IC50 (HGC-27) [µM] | IC50 (BT-549 [2]) [µM] | IC50 (PC-3 [3]) [µM] | IC50 (HeLa) [µM] | IC50 (A549) [µM] | IC50 (MDA-MB-231 [4]) [µM] | IC50 (4T1) [µM] | Ratio IC50 (DU-145 [5]) | Ratio IC50 (MDA-MB-231 [6]) | Ratio IC50 (BT-549 [7]) | inhibition (Sus scrofa) [%] | Ratio IC50 (PC-3 [8]) |
| --- | --- | --- | --- | --- | --- | --- | --- | --- | --- | --- | --- | --- | --- |
| O=C(/C=C/c1ccc(Cl)cc1)/C=C/c1c[nH]c2ccccc12 | > 50 | 50 | 30.1 | > 50 | 25.2 | > 50 | 50.2 | 40.2 |  |  |  |  |  |
| COc1ccc(/C=C/C(=O)/C=C/c2c[nH]c3ccccc23)cc1OC | 13.3 | 7.45 | 4.69 | 5.52 | 6.44 | 30.2 | 15.7 | 21.9 | 2.1 | 1 | 5.3 | 39.7 | 2.2 |
| COc1cc(OC)c(/C=C/C(=O)/C=C/c2cn(Cc3ccc(Cl)cc3)c3ccccc23)c(OC)c1 | > 50 | > 50 | > 50 | > 50 | 40.9 | > 50 | > 50 | > 50 |  |  |  |  |  |
| COc1ccc(/C=C/C(=O)/C=C/c2cn(Cc3cccc(F)c3)c3ccccc23)cc1 | > 50 | > 50 | 40.4 | > 50 | > 50 | > 50 | > 50 | > 50 |  |  |  |  |  |
| COc1cc(OC)c(OC)cc1/C=C/C(=O)/C=C/c1cn(Cc2ccc(F)cc2)c2ccccc12 | > 50 | 40.2 | 25.1 | > 50 | 30.7 | 50.1 | > 50 | 25.2 |  |  |  |  |  |
| COc1cc(OC)c(/C=C/C(=O)/C=C/c2c[nH]c3ccccc23)c(OC)c1 |  |  | 10.5 | 3.12 |  |  | 46.4 | 13.9 |  | 0.3 | 2.4 |  | 3.9 |
| COc1ccc(OC)c(/C=C/C(=O)/C=C/c2cn(Cc3ccc(C(F)(F)F)cc3)c3ccccc23)c1 | > 50 | > 50 | > 50 | > 50 | > 50 | > 50 | > 50 | > 50 |  |  |  |  |  |
| COc1ccc(/C=C/C(=O)/C=C/c2c[nH]c3ccccc23)cc1 | 13.6 | 24 | 31.4 | 3.51 |  | 45.1 | 32 | 21.6 |  |  |  |  |  |
| COc1ccc(/C=C/C(=O)/C=C/c2cn(Cc3ccc(Cl)cc3)c3ccccc23)cc1 | > 50 | > 50 | 50.4 | > 50 | 50 | > 50 | > 50 | > 50 |  |  |  |  |  |
| CC[C@]1(O)C[C@H]2CN(CCc3c([nH]c4ccccc34)[C@@](C(=O)OC)(c3cc4c(cc3OC)N(C=O)[C@H]3[C@@](O)(C(=O)OC)[C@H](OC(C)=O)[C@]5(CC)C=CCN6CC[C@]43[C@@H]65)C2)C1 [VINCRISTINE SULFATE] | 0.0723 |  | 0.0547 | 0.0276 |  | 0.172 | 0.117 |  |  |  |  |  |  |
| COc1ccc(/C=C/C(=O)/C=C/c2cn(Cc3ccc(OC(F)(F)F)cc3)c3ccccc23)cc1OC | > 50 | > 50 | 50.1 | > 50 | 50.5 | > 50 | > 50 | > 50 |  |  |  |  |  |
| COc1cc(OC)c(/C=C/C(=O)/C=C/c2cn(Cc3cccc(F)c3)c3ccccc23)c(OC)c1 | > 50 | > 50 | > 50 | > 50 | 40.1 | > 50 | > 50 | > 50 |  |  |  |  |  |
